According to ChEMBL document CHEMBL4665785 (J Med Chem, 2020):
Each block holds one molecule with its values, some of them ahead of it. Calls of active or inactive are those of the source. No cut-off for these calls is given here.

Assays:
[1] = molecular target: T1, Cathepsin S (Homo sapiens, UniProt P25774); experiment: Inhibition of recombinant human Cathepsin S expressed in baculovirus infected insect cells using Z-VVR-AMC as substrate preincubated for 15 mins followed by substrate addition and measured after 10 mins by fluorescence assay
T1 sequence (P25774 whole entry): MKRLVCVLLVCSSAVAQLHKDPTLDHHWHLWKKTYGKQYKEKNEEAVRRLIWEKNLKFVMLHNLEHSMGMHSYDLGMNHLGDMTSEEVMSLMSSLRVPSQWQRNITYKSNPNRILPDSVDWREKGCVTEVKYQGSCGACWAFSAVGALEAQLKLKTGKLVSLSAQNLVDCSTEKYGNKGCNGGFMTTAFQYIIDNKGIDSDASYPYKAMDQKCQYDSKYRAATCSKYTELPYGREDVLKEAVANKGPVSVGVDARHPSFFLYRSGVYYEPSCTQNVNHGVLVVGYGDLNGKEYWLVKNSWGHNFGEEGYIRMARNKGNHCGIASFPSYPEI

[2] = molecular target: T1, Cathepsin S; experiment: Inhibition of Cathepsin S in human Raji cells assessed as increase in Lip10 accumulation after 24 hrs by SDS-PAGE analysis; assay type: cell-based
In short: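 Human Raji cells, an antigen-presenting B-lymphocyte line, used for the target-engagement read-out. Inhibition is scored as intracellular accumulation of the CatS substrate Lip10, the invariant-chain-derived propeptide.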

[3] = Permeability across apical to basal side in human Caco-2 cells at 1 uM measured up to 120 min by LC-MS analysis; assay type: ADME, cell-based; conditions: time <= 120, dose 1 µM, read-out: permeability
[4] = species: Homo sapiens; experiment: Selectivity ratio of inhibition of human liver Cathepsin L to inhibition of recombinant human Cathepsin S
[5] = molecular target: Procathepsin L (Homo sapiens) (UniProt P07711); experiment: Inhibition of human liver Cathepsin L using Z-VVR-AMC as substrate at 10 uM preincubated for 15 mins followed by substrate addition and measured after 10 mins by fluorescence assay relative to control; conditions: time 25.0 min
Chain of Procathepsin L (Homo sapiens) (P07711 114-333 limits assumed): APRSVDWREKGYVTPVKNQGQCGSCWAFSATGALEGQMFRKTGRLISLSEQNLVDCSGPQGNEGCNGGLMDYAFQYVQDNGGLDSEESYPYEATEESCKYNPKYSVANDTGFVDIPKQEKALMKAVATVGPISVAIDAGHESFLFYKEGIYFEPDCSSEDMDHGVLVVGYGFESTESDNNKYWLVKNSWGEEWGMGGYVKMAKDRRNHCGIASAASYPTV

[6] = species: Homo sapiens; experiment: Selectivity ratio of inhibition of recombinant human Cathepsin K to inhibition of recombinant human Cathepsin S
[7] = molecular target: Cathepsin B (Homo sapiens) (UniProt P07858); experiment: Inhibition of human liver Cathepsin B using Z-VVR-AMC as substrate at 10 uM preincubated for 15 mins followed by substrate addition and measured after 10 mins by fluorescence assay relative to control; conditions: time 25.0 min
[8] = molecular target: T2, Cathepsin K (Homo sapiens) (UniProt P43235); experiment: Inhibition of recombinant human Cathepsin K expressed in baculovirus infected insect cells using Z-FR-AMC as substrate at 10 uM preincubated for 15 mins followed by substrate addition and measured after 10 mins by fluorescence assay relative to control; conditions: time 25.0 min
T2 sequence (whole entry): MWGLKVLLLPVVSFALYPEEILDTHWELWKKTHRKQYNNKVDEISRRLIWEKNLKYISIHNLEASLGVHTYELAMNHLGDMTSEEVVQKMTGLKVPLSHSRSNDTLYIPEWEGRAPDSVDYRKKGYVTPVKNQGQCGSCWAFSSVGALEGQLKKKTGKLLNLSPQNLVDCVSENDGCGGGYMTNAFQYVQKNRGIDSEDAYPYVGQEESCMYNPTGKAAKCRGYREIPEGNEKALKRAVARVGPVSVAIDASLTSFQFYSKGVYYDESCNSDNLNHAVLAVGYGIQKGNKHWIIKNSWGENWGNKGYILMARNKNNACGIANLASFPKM

[9] = species: Homo sapiens; experiment: Selectivity ratio of inhibition of human liver Cathepsin B to inhibition of recombinant human Cathepsin S
[10] = molecular target: T2, Cathepsin K (Homo sapiens); experiment: Inhibition of recombinant human Cathepsin K expressed in baculovirus infected insect cells using Z-FR-AMC as substrate up to 100 uM preincubated for 15 mins followed by substrate addition and measured after 10 mins by fluorescence assay relative to control; conditions: time 25.0 min

SMILES: N#CC1(NC(=O)[C@@H](Cc2ccccc2)CS(=O)(=O)N2CCN(c3ccccn3)CC2)CC1
Ki [1]: 290 nM

SMILES: N#CC1(NC(=O)CCS(=O)(=O)N2CCN(c3ccccn3)CC2)CC1
Ki [1]: 800 nM

SMILES: N#CC1(NC(=O)[C@H](CS(=O)(=O)N2CCN(c3ccccn3)CC2)NC(=O)Cc2cccs2)CC1
Ki [1]: 0.2 nM
EC50 [2]: 1100 nM
Papp A→B at 2 h, 1 µM [3]: 0.4 ×10⁻⁶ cm/s

SMILES: N#CC1(NC(=O)[C@H](CS(=O)(=O)N2CCN(c3ccccn3)CC2)Nc2cccnc2)CC1
Ki [1]: 0.25 nM
Papp A→B at 2 h, 1 µM [3]: 0.33 ×10⁻⁶ cm/s

Now from value to molecule:

Ki [1]: ≤ 100 nM
SMILES: N#CC1(NC(=O)[C@H](CS(=O)(=O)C[C@H]2CCC(=O)N2)N[C@@H](c2ccc(F)cc2)C(F)(F)F)CC1

Ki [1]: 0.345 nM
Selectivity ratio [4]: > 30000
inhibition [5]: < 26%
Selectivity ratio [6]: > 30000
inhibition [7]: < 8%
inhibition [8]: < 16%
Selectivity ratio [9]: > 30000
SMILES: Cc1cc(CC(=O)N[C@@H](CS(=O)(=O)N2CCN(c3ccccn3)CC2)C(=O)NC2(C#N)CC2)on1

Ki [1]: 700 nM
inhibition [10]: inactive
SMILES: CNC(=O)CCS(=O)(=O)N1CCN(c2ccc3nncn3n2)CC1
